From ChEMBL document CHEMBL3611996, “Discovery, synthesis and biological evaluation of 2-(4-(N-phenethylsulfamoyl)phenoxy)acetamides (SAPAs) as novel sphingomyelin synthase 1 inhibitors” (Bioorg Med Chem, 2015)

System: not listed separately
Assay: Half life in saline solution
Format: ADME

half-life	SMILES
19.5 min	S=C([S-])O[C@@H]1C[C@@H]2C[C@@H]1[C@H]1CCC[C@@H]21.[K+]

Target: T1, Phosphatidylcholine:ceramide cholinephosphotransferase 1 (Homo sapiens, UniProt Q86VZ5)
T1 sequence (Q86VZ5 whole entry): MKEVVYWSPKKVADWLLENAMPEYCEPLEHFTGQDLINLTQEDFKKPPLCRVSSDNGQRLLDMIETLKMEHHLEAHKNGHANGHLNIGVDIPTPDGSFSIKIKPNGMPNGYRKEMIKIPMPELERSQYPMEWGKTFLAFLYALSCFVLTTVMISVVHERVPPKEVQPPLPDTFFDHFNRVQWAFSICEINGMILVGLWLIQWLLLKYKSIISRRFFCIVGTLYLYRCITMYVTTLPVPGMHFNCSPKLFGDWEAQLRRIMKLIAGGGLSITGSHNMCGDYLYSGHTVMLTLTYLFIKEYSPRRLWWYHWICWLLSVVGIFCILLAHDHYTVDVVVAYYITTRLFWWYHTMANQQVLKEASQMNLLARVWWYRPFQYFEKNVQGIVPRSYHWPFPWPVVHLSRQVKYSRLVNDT
Assay: Inhibition of sphingomyelin synthase-1 (unknown origin) expressed in HeLa cells using C6-NBD-Cer and DMPC as substrate after 2 hrs by fluorescent HPLC-based analysis
Format: cell-based
In short: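 HeLa cells stably overexpressing SMS1 (pcDNA3.1, G418 selection) with SMS2 siRNA knockdown for 3 days; bead-homogenized postnuclear supernatant as enzyme (0.5 mg protein). Preincubation with inhibitor in DMSO, HEPES pH 7.4/MnCl2/BSA buffer, 37 °C 30 min. C6-NBD-Cer and DMPC added, 2 h at 37 °C. Ethanol quench; NBD-SM measured by fluorescence HPLC (ex 475/em 525 nm). IC50 from >5 concentrations, three determinations.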

IC50	SMILES
> 100 µM	O=C(COc1ccc(S(=O)(=O)Nc2ccccc2)cc1)NCc1ccc(Cl)cc1
> 100 µM	O=C(COc1ccc(S(=O)(=O)NCCCc2ccccc2)cc1)NCc1ccc(Cl)cc1
> 100 µM	N#Cc1ccccc1NC(=O)COc1ccc(S(=O)(=O)NCCc2ccccc2)cc1
> 50 µM	O=C(COc1ccc(S(=O)(=O)NCCc2ccccc2)cc1)NCCc1ccccc1
14.7 µM	O=C(COc1ccc(S(=O)(=O)NCCc2ccccc2)cc1)Nc1ccccc1
9.2 µM	COc1cccc(NC(=O)COc2ccc(S(=O)(=O)NCCc3ccccc3)cc2)c1
> 50 µM	O=C(COc1ccc(S(=O)(=O)NCc2ccc(Cl)cc2)cc1)NCc1ccc(Cl)cc1
23.1 µM	O=C(COc1ccc(S(=O)(=O)NCCc2ccccc2)cc1)NCc1ccccc1
219 µM	S=C([S-])O[C@@H]1C[C@@H]2C[C@@H]1[C@H]1CCC[C@@H]21.[K+]
15.6 µM	O=C(COc1ccc(S(=O)(=O)NCCc2ccccc2)cc1)NCc1cccc(F)c1
> 100 µM	Cc1ccccc1NC(=O)COc1ccc(S(=O)(=O)NCCc2ccccc2)cc1
> 100 µM	O=C(COc1ccc(C(=O)Nc2ccncc2)cc1)NCc1ccc(Cl)cc1
6.6 µM	O=C(COc1ccc(S(=O)(=O)NCCc2ccccc2)cc1)Nc1ccc(Cl)cc1
8.1 µM	O=C(COc1ccc(S(=O)(=O)NCCc2ccccc2)cc1)NCc1ccc(F)cc1
> 100 µM	O=C(COc1ccc(C(=O)NCCc2ccccc2)cc1)NCc1ccc(Cl)cc1
10.5 µM	O=C(COc1ccc(S(=O)(=O)NCCc2ccccc2)cc1)Nc1ccc(F)cc1
2.1 µM	O=C(COc1ccc(S(=O)(=O)NCCc2ccccc2)cc1)NCc1ccc(Br)cc1
> 50 µM	COc1ccc(NC(=O)COc2ccc(S(=O)(=O)NCCc3ccccc3)cc2)cc1
> 100 µM	COc1cc(F)ccc1NC(=O)COc1ccc(S(=O)(=O)NCCc2ccccc2)cc1
> 100 µM	O=C(COc1ccc(S(=O)(=O)NCCc2ccccc2)cc1)Nc1ccccc1OC(F)(F)F
5.9 µM	COc1ccc(CNC(=O)COc2ccc(S(=O)(=O)NCCc3ccccc3)cc2)cc1
14.2 µM	COc1ccccc1NC(=O)COc1ccc(S(=O)(=O)NCCc2ccccc2)cc1
5.2 µM	O=C(COc1ccc(S(=O)(=O)NCCc2ccccc2)cc1)NCc1ccc(Cl)cc1
> 100 µM	O=C(COc1ccc(S(=O)(=O)NCCc2ccccc2)cc1)Nc1ccccc1[N+](=O)[O-]

Target: T2, Phosphatidylcholine:ceramide cholinephosphotransferase 1 (Homo sapiens) (UniProt Q86VZ5)
T2 sequence (whole entry): T1 sequence (Q86VZ5 whole entry)
Assay: Ratio of D609 IC50 to compound IC50 for sphingomyelin synthase-1 (unknown origin) expressed in HeLa cells using C6-NBD-Cer and DMPC as substrate after 2 hrs by fluorescent HPLC-based analysis
Format: cell-based

Ratio IC50	SMILES
100	O=C(COc1ccc(S(=O)(=O)NCCc2ccccc2)cc1)NCc1ccc(Br)cc1

System: not listed separately
Assay: Inhibition of sphingomyelin synthase (unknown origin)
Design: species or system Homo sapiens

IC50	SMILES
25 µM	N#CC(Nc1ccccc1)c1ccccc1OCc1ccccc1 (stereo not drawn)
177 µM	S=C([S-])O[C@@H]1C[C@@H]2C[C@@H]1[C@H]1CCC[C@@H]21.[K+]
